The target of series [1] is T1, Alpha-1D adrenergic receptor (Homo sapiens, UniProt P25100).
T1 sequence (P25100 whole entry): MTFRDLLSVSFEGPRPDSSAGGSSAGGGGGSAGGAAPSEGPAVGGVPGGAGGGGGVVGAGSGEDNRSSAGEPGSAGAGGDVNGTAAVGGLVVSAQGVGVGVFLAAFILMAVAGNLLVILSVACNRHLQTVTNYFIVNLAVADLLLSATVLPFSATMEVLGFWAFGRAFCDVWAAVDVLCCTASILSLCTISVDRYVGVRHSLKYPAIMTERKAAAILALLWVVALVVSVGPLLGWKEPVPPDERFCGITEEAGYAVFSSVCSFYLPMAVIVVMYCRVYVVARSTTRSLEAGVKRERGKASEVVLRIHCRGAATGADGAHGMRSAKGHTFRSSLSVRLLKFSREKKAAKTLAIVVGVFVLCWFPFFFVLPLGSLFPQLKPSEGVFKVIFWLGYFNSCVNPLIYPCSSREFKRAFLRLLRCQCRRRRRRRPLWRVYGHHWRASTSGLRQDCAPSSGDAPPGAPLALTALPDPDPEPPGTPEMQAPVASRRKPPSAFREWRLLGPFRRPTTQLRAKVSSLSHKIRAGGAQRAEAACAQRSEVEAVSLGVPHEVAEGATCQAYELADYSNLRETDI
The series can be described thus: Displacement of [3H]-Prazosin from human alpha-1D adrenergic receptor transfected in CHO cell membranes after 2 hrs by microplate scintillation counting analysis. The procedure, abridged: (§1)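 Radioligand competition binding used [3H]prazosin on membranes from CHO cells transfected with human cloned α1A-, α1B- or α1D-adrenoceptors.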

Series [2] has as its target T2, Alpha-1D adrenergic receptor (Homo sapiens) (UniProt P25100).
T2 sequence (whole entry): T1 sequence (P25100 whole entry)
The series can be described thus: Binding affinity to alpha-1D adrenergic receptor (unknown origin) transfected in HEK293A cells at 50 nM after 5 mins by DiD dye-based confocal microscopic analysis. In kind it is cell-based. The settings on record: HEK293-A. The procedure, abridged: (§2)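 α1A-AR- or α1D-AR-transfected HEK293A cells, or untransfected HEK293A cells as the receptor-free control, were incubated with the probe plus DiD (red, colocalization) for 5 min at 37 °C. Probe signal was compared with the DiD-stained surface for subcellular localization by fluorescence microscopy.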

For series [3], the target named is T3, Alpha-1B adrenergic receptor (Homo sapiens, UniProt P35368).
T3 sequence (P35368 whole entry): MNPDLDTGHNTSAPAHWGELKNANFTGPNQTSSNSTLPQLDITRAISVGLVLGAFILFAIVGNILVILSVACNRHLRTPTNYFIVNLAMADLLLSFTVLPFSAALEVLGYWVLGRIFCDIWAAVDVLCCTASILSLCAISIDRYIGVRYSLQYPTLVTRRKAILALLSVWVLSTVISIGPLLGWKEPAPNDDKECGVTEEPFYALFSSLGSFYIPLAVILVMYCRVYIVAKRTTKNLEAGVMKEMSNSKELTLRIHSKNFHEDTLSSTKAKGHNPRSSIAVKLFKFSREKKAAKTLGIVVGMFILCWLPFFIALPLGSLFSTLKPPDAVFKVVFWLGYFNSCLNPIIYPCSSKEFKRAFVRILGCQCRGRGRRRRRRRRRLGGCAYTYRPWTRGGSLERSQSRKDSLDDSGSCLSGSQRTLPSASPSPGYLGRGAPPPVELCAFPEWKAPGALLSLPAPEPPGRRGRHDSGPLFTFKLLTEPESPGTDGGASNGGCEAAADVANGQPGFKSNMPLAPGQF
The series can be described thus: Displacement of [3H]-Prazosin from human alpha-1B adrenergic receptor transfected in CHO cell membranes after 2 hrs by microplate scintillation counting analysis. The method in brief: as §1

In series [4] the target is T4, Alpha-1A adrenergic receptor (Homo sapiens) (UniProt P35348).
T4 sequence (whole entry): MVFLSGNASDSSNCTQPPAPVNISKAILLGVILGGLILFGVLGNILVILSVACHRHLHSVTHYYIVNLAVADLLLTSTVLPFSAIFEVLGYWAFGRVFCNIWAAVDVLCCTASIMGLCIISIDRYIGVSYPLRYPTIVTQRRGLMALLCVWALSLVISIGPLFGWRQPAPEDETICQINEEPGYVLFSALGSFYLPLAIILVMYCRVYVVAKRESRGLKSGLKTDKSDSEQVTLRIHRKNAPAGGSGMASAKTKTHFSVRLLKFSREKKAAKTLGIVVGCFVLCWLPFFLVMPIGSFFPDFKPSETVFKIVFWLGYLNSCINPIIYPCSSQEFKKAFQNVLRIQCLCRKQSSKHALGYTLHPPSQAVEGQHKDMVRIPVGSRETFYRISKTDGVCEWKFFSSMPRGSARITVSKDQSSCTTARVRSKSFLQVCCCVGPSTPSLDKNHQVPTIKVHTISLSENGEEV
The series can be described thus: Binding affinity to alpha-1A adrenergic receptor (unknown origin) transfected in HEK293A cells at 50 nM after 5 mins by DiD dye-based confocal microscopic analysis in presence of alpha1 adrenergic receptor antagonist tamsulosin. In kind it is cell-based. The following applies: HEK293-A. The procedure, abridged: (§3)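 Transfected HEK293A cells expressing α1A-AR or α1D-AR were incubated with the probe, DiD and tamsulosin as competing α1-AR antagonist for 5 min at 37 °C. Fluorescence labelling was imaged by confocal microscopy.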

Series [5] has as its target T5, Adrenergic receptor alpha-1 (Homo sapiens) (UniProt P35348+P25100+P35368). Nature of the series: Binding affinity to alpha-1 adrenergic receptor in human PC3 cells at 1 uM measured 30 mins post wash out by fluorescence assay. In kind it is cell-based. The following applies: PC-3. The procedure, abridged:
(§4)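 PC-3 or HepG2 cells were incubated with the probe at 1 μM for 30 min at 37 °C, then washed immediately. Labelling was imaged by fluorescence microscopy, with background adjusted.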

For series [6], the system named is HepG2. The series can be described thus: Drug uptake in human HepG2 cells expressing low level of alpha-1 adrenergic receptor at 1 uM measured 30 mins post wash out by fluorescence assay. The following applies: hepg2, 0.5 h. In kind it is ADME, cell-based. The method in brief: as §4
Series [7] deals with T6, Alpha-1A adrenergic receptor (Homo sapiens, UniProt P35348).
T6 sequence (P35348 whole entry): T4 sequence (whole entry)
The series can be described thus: Displacement of [3H]-Prazosin from human alpha-1A adrenergic receptor transfected in CHO cell membranes after 2 hrs by microplate scintillation counting analysis. The method in brief: as §1
On the technique in general: In a radioligand displacement assay an active substance lowers the binding of a labelled ligand.

Series [8] in a line: Cytotoxicity against HEK293A cells transfected with alpha-1A adrenergic receptor assessed as cell viability by sulforhodamine B assay. The class given is cell-based. The settings on record: Homo sapiens, HEK293-A. The procedure, abridged: (§5)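 Standard sulforhodamine B colorimetric assay in HEK293A cells stably transfected with α1A-AR or α1D-AR.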
Series [9] deals with T4, Alpha-1A adrenergic receptor (Homo sapiens). Nature of the series: Binding affinity to alpha-1A adrenergic receptor (unknown origin) transfected in HEK293A cells at 50 nM after 5 mins by DiD dye-based confocal microscopic analysis. The class given is cell-based. The settings on record: HEK293-A. The procedure, abridged:
as §2

Series [10] can be described thus: Cytotoxicity against HEK293A cells transfected with alpha-1D adrenergic receptor assessed as cell viability by sulforhodamine B assay. In kind it is cell-based. The settings on record: Homo sapiens, HEK293-A. The method in brief:
as §5
Background: Sulforhodamine B stains cellular protein and so reports cell mass.

For series [11], the target named is T5, Adrenergic receptor alpha-1 (Homo sapiens). The series can be described thus: Binding affinity to alpha-1 adrenergic receptor in human PC3 cells at 1 uM measured 30 mins post wash out by fluorescence assay in presence of doxazosin. The class given is cell-based. The following applies: PC-3. The procedure, abridged: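 PC-3 cells were co-incubated with the probe at 1 μM and doxazosin at 10 μM for 30 min at 37 °C, then washed immediately. Displacement of labelling was imaged by fluorescence microscopy.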

Series [12] addresses T2, Alpha-1D adrenergic receptor (Homo sapiens). The series can be described thus: Binding affinity to alpha-1D adrenergic receptor (unknown origin) transfected in HEK293A cells at 50 nM after 5 mins by DiD dye-based confocal microscopic analysis in presence of alpha1 adrenergic receptor antagonist tamsulosin. The class given is cell-based. The settings on record: HEK293-A. The procedure, abridged:
as §3

Series [13] is described as follows: Drug uptake in HEK293A cells at 50 nM after 5 mins by DiD dye-based confocal microscopic analysis. The class given is ADME, cell-based. The settings on record: human, hek293-a, 0.05 µM. The procedure, abridged:
as §2

Series [14] deals with T4, Alpha-1A adrenergic receptor (Homo sapiens). Nature of the series: Binding affinity to alpha-1A adrenergic receptor (unknown origin) transfected in HEK293A cells at 15 nM measured 5 mins post wash out by DiD dye-based confocal microscopic analysis in presence of alpha1 adrenergic receptor antagonist tamsulosin. In kind it is cell-based. The following applies: HEK293-A. The procedure, abridged:
(§6)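 α1A-AR- or α1D-AR-transfected HEK293A cells were incubated with the probe at 15 nM, DiD and tamsulosin at 300 nM as competitor for 5 min at 37 °C. Cells were washed immediately and imaged by confocal microscopy at identical exposure.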

For series [15], the target named is T2, Alpha-1D adrenergic receptor (Homo sapiens). The series can be described thus: Binding affinity to alpha-1D adrenergic receptor (unknown origin) transfected in HEK293A cells at 15 nM measured 5 mins post wash out by DiD dye-based confocal microscopic analysis. The settings on record: HEK293-A. In kind it is cell-based. The method in brief:
(§7)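 HEK293A cells stably transfected with α1A-AR or α1D-AR, or untransfected HEK293A cells, were incubated with the probe at 15 nM plus the membrane dye DiD for 5 min at 37 °C. Cells were washed immediately and imaged by confocal fluorescence microscopy at identical exposure times.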

Series [16] can be described thus: Drug uptake in plasma membrane of HEK293A cells transfected with alpha-1D adrenergic receptor at 50 nM measured 5 mins post wash out by DiD dye-based confocal microscopic analysis. The class given is ADME, cell membranes. The settings on record: human, hek293-a, 0.05 µM. The method in brief:
as §2

The nature of series [17]: Drug uptake in cytoplasm of HEK293A cells transfected with alpha-1D adrenergic receptor at 50 nM measured 5 mins post wash out by DiD dye-based confocal microscopic analysis. In kind it is ADME, cell-based. The following applies: human, hek293-a, 0.05 µM. The procedure, abridged:
as §2

A short description of series [18]: Drug uptake in HEK293A cells at 15 nM measured 5 mins post wash out by DiD dye-based confocal microscopic analysis. The settings on record: human, hek293-a, 0.015 µM. In kind it is ADME, cell-based. The procedure, abridged: as §7
Series [19] has as its target T2, Alpha-1D adrenergic receptor (Homo sapiens). Nature of the series: Binding affinity to alpha-1D adrenergic receptor (unknown origin) transfected in HEK293A cells at 15 nM measured 5 mins post wash out by DiD dye-based confocal microscopic analysis in presence of alpha1 adrenergic receptor antagonist tamsulosin. In kind it is cell-based. The settings on record: HEK293-A. The procedure, abridged:
as §6

Series [20] deals with T4, Alpha-1A adrenergic receptor (Homo sapiens). The series can be described thus: Binding affinity to alpha-1A adrenergic receptor (unknown origin) transfected in HEK293A cells at 15 nM measured 5 mins post wash out by DiD dye-based confocal microscopic analysis. The settings on record: HEK293-A. In kind it is cell-based. The method in brief: as §7
The nature of series [21]: Drug uptake in plasma membrane of HEK293A cells transfected with alpha-1A adrenergic receptor at 50 nM measured 5 mins post wash out by DiD dye-based confocal microscopic analysis. The class given is ADME. The following applies: human, hek293-a, 0.05 µM. The procedure, abridged: as §2

The source made the active and inactive calls. No cut-off for these calls is given here.

The term IC50 denotes the concentration needed to halve the response being measured. A word on the Ki: it is the equilibrium dissociation constant of an inhibitor or competing ligand from its target. Turning to `COc1cc2nc(N3CCN(C(=S)Nc4ccc(-c5c6ccc(=O)cc-6oc6cc(O)ccc56)c(C(=O)O)c4)CC3)nc(N)c2cc1OC`, the IC50 in series [1] was 34 nM; in series [3], 16.3 nM; in [7] it was 8.8 nM; in [8] it was > 100 µM; in series [10], > 100 µM. Also, the Ki in [1] was found to be 20.7 nM; in series [3], 7.3 nM; in [7] it was 4.7 nM. Moreover, the result in series [2], in series [5] and in series [9] was Active. The outcome in series [4], in [11] and in series [12] was inactive. For the same compound, the Drug uptake result in [6] and in series [13] was “Active” each time.

Regarding `COc1cc2nc(N3CCN(C(=O)c4cc5ccc(O)cc5oc4=O)CC3)nc(N)c2cc1OC`, the IC50 in series [1] was < 5 nM; in series [3] it was < 5 nM; in series [7], 3.9 nM; in series [8], > 100 µM; in series [10] it was > 100 µM. Also, the result in series [14] and in series [19] was inactive. The outcome in series [15] and in [20] was Active. In addition, the Drug uptake entry in [16], in series [17], in series [18] and in series [21] was “Active” in each case. This compound also registered a Ki in series [7] of 2.1 nM.

On to `COc1cc2nc(N3CCN(C(=O)c4cn(-c5cc6ccc(O)cc6oc5=O)nn4)CC3)nc(N)c2cc1OC`, for which the IC50 in [1] was < 5 nM; in series [3] it was < 5 nM; in series [7], 2.5 nM; in series [8], > 100 µM; in [10], 85 µM. Moreover, the outcome in series [14] and in [19] was inactive. In addition, the outcome in series [15] and in [20] was Active. In addition, the Drug uptake result in [18] is “Active”. In [7], this compound registered a Ki of 1.3 nM.

The values are drawn from ChEMBL document CHEMBL3580589, “Discovery of Quinazoline-Based Fluorescent Probes to α1-Adrenergic Receptors” (ACS Med Chem Lett, 2015).
